# Measured values: ChEMBL document CHEMBL1123921, “Quinolonecarboxylic acids. 2. Synthesis and antibacterial evaluation of 7-oxo-2,3-dihydro-7H-pyrido[1,2,3-de][1,4]benzothiazine-6-carboxylic acids” (J Med Chem, 1987)
# Assays:
# [1] = Total clearance was determined in rat at 10 mg/kg intraperitoneal dosage; format: ADME, organism-based; set-up: dose 10 mg/kg, route intraperitoneal; conditions: in vivo, ip, read-out: Clearance (converted)
# How it was run: (§1)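 Fasted male Wistar rats (180–230 g) given the drug ip in carboxymethyl cellulose. Plasma and urine extracted with CHCl₃ from citrate buffer pH 6.2 with internal standard. Analysis by reverse-phase C-18 HPLC, 0.1% AcOH/MeOH gradient, 245 nm UV. Urinary clearance and total clearance derived as pharmacokinetic parameters.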
# [2] = Time taken for peak plasma concentration at a dose of 20 mg/kg, oral route in monkey (Macaca fascicularis) suspended in carboxymethyl cellulose (CMC); format: ADME, organism-based; set-up: dose 20 mg/kg, route oral; conditions: cynomolgus monkey
# How it was run: (§2)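 Four male beagle dogs or two Macaca fascicularis monkeys dosed orally, suspended in carboxymethyl cellulose. Venous blood collected into heparinized tubes and plasma separated by low-speed centrifugation. Urine gathered in metabolic cages. Unchanged drug measured by C-18 HPLC (extraction, UV 245 nm).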
# [3] = Urinary clearance was determined in rat at 10 mg/kg intraperitoneal dosage; format: ADME, organism-based; set-up: dose 10 mg/kg, route intraperitoneal; conditions: urine, ip, read-out: CL_renal (converted); how it was run: as §1
# [4] = Urinary clearance was determined in rat at 25 mg/kg os dosage; format: ADME, organism-based; set-up: dose 25 mg/kg; conditions: urine, po, read-out: CL_renal (converted)
# How it was run: (§3)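 Fasted male Wistar rats (180–230 g) dosed orally, suspended in carboxymethyl cellulose. Plasma and urine assayed by HPLC: sample plus internal standard and citrate buffer (0.1 M, pH 6.2), extracted into CHCl₃, dried, redissolved in MeOH. Separation on C-18 with 0.1% AcOH/MeOH gradient, UV detection at 245 nm.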
# [5] = Half life period was determined for the compound at 20 mg/kg concentration, oral route in monkey (Macaca fascicularis); format: ADME, organism-based; set-up: dose 20 mg/kg, route oral; conditions: cynomolgus monkey, in vivo; how it was run: as §2
# [6] = Lethal dose after single iv administration to mouse was determined; format: toxicity, organism-based; conditions: in vivo
# Staphylococcus aureus = assay: In vitro antibacterial activity against clinical isolates of Staphylococcus aureus 18773 (gram-positive) by agar dilution assay.; format: functional
# How it was run: (§4)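 Agar dilution on Isosensitest agar; compound incorporated by twofold serial dilution. Overnight broth cultures delivered by multipoint inoculator at 10⁵ CFU per point. Plates read after 18 h at 37 °C. MIC taken as the lowest concentration giving complete growth inhibition.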
# [7] = Urinary excretion for the compound was evaluated as percent dose excreted at 10 mg/kg intraperitoneal dosage; format: ADME, organism-based; set-up: dose 10 mg/kg, route intraperitoneal; conditions: urine, ip; how it was run: as §1
# [8] = Urinary excretion for the compound was evaluated as percent dose excreted at 25 mg/kg os dosage; format: ADME, organism-based; set-up: dose 25 mg/kg; conditions: urine, po; how it was run: as §3
# [9] = Urinary excretion for the compound was evaluated as percent dose excreted at 400 mg/kg oral dosage in human; format: ADME, organism-based; set-up: dose 400 mg/kg, route oral; conditions: urine
# How it was run: (§5)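 Four healthy volunteers of both sexes took oral capsules (100 mg units) at three dose levels. Venous blood drawn into heparinized tubes and plasma obtained by low-speed centrifugation. Urine collected. Unchanged drug in plasma and urine determined by C-18 HPLC after CHCl₃ extraction, with UV detection at 245 nm.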
# [10] = Peak plasma concentration at a dose of 50 mg/kg, os route in rat suspended in carboxymethyl cellulose (CMC); format: ADME, organism-based; set-up: dose 50 mg/kg; conditions: po, read-out: Activity
# How it was run: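 Fasted male Wistar rats (180–230 g), drug suspended in carboxymethyl cellulose, given orally or ip. Plasma (heparinized) and urine from metabolic cages were sampled at various times. The unchanged drug was measured by HPLC after CHCl3 extraction at pH 6.2 with an internal standard, on a C-18 column with an AcOH/MeOH gradient and UV detection at 245 nm. Interassay and intraassay variability was about 10%.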
# [11] = Ratio of tissue (heart) levels to plasma levels after 15 hr of treatment; format: ADME
# How it was run: (§6)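 Male Wistar rats received 50 mg/kg po and were killed at 1 and 15 h. Tissue homogenates and plasma extracted with CHCl₃ after adding internal standard and pH 6.2 citrate buffer. Drug quantified by C-18 HPLC with UV at 245 nm. Tissue level divided by plasma level.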
# [12] = Urinary excretion for the compound was evaluated as percent dose excreted at 25 mg/kg intraperitoneal dosage; format: ADME, organism-based; set-up: dose 25 mg/kg, route intraperitoneal; conditions: urine, ip; how it was run: as §1
# [13] = Time taken for peak plasma concentration at a dose of 25 mg/kg, os route in rat suspended in carboxymethyl cellulose (CMC); format: ADME, organism-based; set-up: dose 25 mg/kg; conditions: po; how it was run: as §3
# [14] = Urinary excretion for the compound was evaluated as percent dose excreted at 50 mg/kg os dosage; format: ADME, organism-based; set-up: dose 50 mg/kg; conditions: urine, po; how it was run: as §3
# [15] = Lethal dose after single iv administration to rat was determined; format: toxicity, organism-based; conditions: in vivo
# How it was run: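 Male Wistar rats (130-150 g) were given single intravenous doses at no fewer than three levels. Deaths were counted over 14 days, and LD50 was calculated by the Litchfield and Wilcoxon method.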
# [16] = Time taken for peak plasma concentration at a dose of 100 mg/kg, oral route in human; format: ADME, organism-based; set-up: dose 100 mg/kg, route oral; how it was run: as §5
# in vivo [17] = conditions: plasma, po, 50 mg/kg
# [18] = Peak plasma concentration at a dose of 25 mg/kg, os route in rat suspended in carboxymethyl cellulose (CMC); format: ADME, organism-based; set-up: dose 25 mg/kg; conditions: po, read-out: Activity; how it was run: as §3
# [19] = Half life period was determined for the compound at 100 mg/kg concentration, oral route in human; format: ADME, organism-based; set-up: dose 100 mg/kg, route oral; conditions: in vivo; how it was run: as §5
# in vivo [20] = conditions: heart, po, 50 mg/kg
# [21] = Peak plasma concentration at a dose of 100 mg/kg, oral route in human; format: ADME, organism-based; set-up: dose 100 mg/kg, route oral; conditions: read-out: Activity; how it was run: as §5
# [22] = Ratio of tissue (kidney) levels to plasma levels after 15 hr of treatment; format: ADME; how it was run: as §6
# [23] = Peak plasma concentration at a dose of 20 mg/kg, oral route in monkey (Macaca fascicularis) suspended in carboxymethyl cellulose (CMC);Range is between (5.5-6); format: ADME, organism-based; set-up: dose 20 mg/kg, route oral; conditions: cynomolgus monkey, read-out: Activity; how it was run: as §2
# [24] = Peak plasma concentration at a dose of 100 mg/kg, os route in rat suspended in carboxymethyl cellulose (CMC); format: ADME, organism-based; set-up: dose 100 mg/kg; conditions: po, read-out: Activity; how it was run: as §3
# [25] = Half life period was determined for the compound at 200 mg/kg concentration, oral route in human; format: ADME, organism-based; set-up: dose 200 mg/kg, route oral; conditions: in vivo; how it was run: as §5
# [26] = Peak plasma concentration at a dose of 400 mg/kg, oral route in human; format: ADME, organism-based; set-up: dose 400 mg/kg, route oral; conditions: read-out: Activity; how it was run: as §5
# [27] = Half life period was determined for the compound at 100 mg/kg concentration, os route; conditions: in vivo, po
# [28] = Half life period was determined for the compound at 10 mg/kg concentration, intraperitoneal route; conditions: in vivo, ip
# [29] = Urinary excretion for the compound was evaluated as percent dose excreted at 200 mg/kg oral dosage in human; format: ADME, organism-based; set-up: dose 200 mg/kg, route oral; conditions: urine; how it was run: as §5
# Escherichia coli = assay: In vitro antibacterial activity against clinical isolates of Escherichia coli 15 (gram negative) by agar dilution assay.; format: functional; how it was run: as §4
# [30] = Tissue levels determined 1 hr after peroral dose of 50 mg/kg in liver; conditions: po
# Morganella morganii = assay: In vitro antibacterial activity against clinical isolates of Proteus morganii 27 (gram negative) by agar dilution assay.; format: functional; how it was run: as §4
# [31] = Peak plasma concentration at a dose of 200 mg/kg, oral route in human; format: ADME, organism-based; set-up: dose 200 mg/kg, route oral; conditions: read-out: Activity; how it was run: as §5
# [32] = Tissue levels determined 1 hr after peroral dose of 50 mg/kg in heart; conditions: po
# [33] = Time taken for peak plasma concentration at a dose of 400 mg/kg, oral route in human; format: ADME, organism-based; set-up: dose 400 mg/kg, route oral; how it was run: as §5
# [34] = Total clearance was determined in rat at 25 mg/kg intraperitoneal dosage; format: ADME, organism-based; set-up: dose 25 mg/kg, route intraperitoneal; conditions: in vivo, ip, read-out: Clearance (converted); how it was run: as §1
# Pseudomonas aeruginosa = assay: In vitro antibacterial activity against clinical isolates of Pseudomonas aeruginosa 2437 (gram negative) by agar dilution assay.; format: functional; how it was run: as §4
smiles,measurement,setting,value
CN1CCN(c2c(F)cc3c(=O)c(C(=O)O)cn4c3c2SCC4)CC1 [RUFLOXACIN],CL/F,[1],4.22 mL/min/kg
same,Tmax,[2],2 h
same,CL renal,[3],0.75 mL/min/kg
same,CL renal,[4],1.21 mL/min/kg
same,half-life,[5],50 h
same,LD50,[6],224 mg/kg
same,MIC,Staphylococcus aureus,0.78 µg/mL
same,dose excreted,[7],26%
same,dose excreted,[8],24.5%
same,dose excreted,[9],33%
same,Cmax,[10],8000 ng/mL
same,Kp at 15 h,[11],1.7
same,dose excreted,[12],22.2%
same,Tmax,[13],1 h
same,dose excreted,[14],16.7%
same,LD50,[15],285 mg/kg
same,Tmax,[16],4 h
same,concentration at 15 h,in vivo [17],3000 ng/mL
same,Cmax,[18],6000 ng/mL
same,half-life,[19],30 h
same,concentration at 15 h,in vivo [20],5000 ng/mL
same,Cmax,[21],1870 ng/mL
same,Kp at 15 h,[22],2.7
same,Cmax,[23],5500 ng/mL
same,Cmax,[24],21000 ng/mL
same,half-life,[25],35 h
same,Cmax,[26],2730 ng/mL
same,half-life,[27],8.7 h
same,half-life,[28],9.9 h
same,dose excreted,[29],55%
same,MIC,Escherichia coli,0.78 µg/mL
same,concentration at 1 h,[30],80000 ng/mL
same,MIC,Morganella morganii,1.56 µg/mL
same,Cmax,[31],1920 ng/mL
same,concentration at 1 h,[32],31000 ng/mL
same,Tmax,[33],2 h
same,CL/F,[34],4.18 mL/min/kg
same,MIC,Pseudomonas aeruginosa,12.5 µg/mL
